This is an account of results in ChEMBL document CHEMBL1667846, “Optimization of a novel class of benzimidazole-based farnesoid X receptor (FXR) agonists to improve physicochemical and ADME properties” (Bioorg Med Chem Lett, 2011).

Data set [1] in a line: Solubility of the compound in 0.05 M phosphate buffer at pH 6.5. The class given is physicochemical.
The nature of data set [2]: Lipophilicity log D of the compound at pH 7.4. The format is physicochemical. As to conditions: buffer. In short, it runs like this: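 Lipophilicity measured as log D at pH 7.4.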
A short description of data set [3]: Cmax in C57BL/6 mouse at 4 mg/kg, iv or 10 mg/kg, po. The following applies: in vivo. The class given is ADME, organism-based. In short, it runs like this: (§1)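 Male C57BL/6 mice (4 mg/kg iv, 10 mg/kg po) and male Wistar rats (2 mg/kg iv, 5 mg/kg po), single doses. Oral vehicle was 7.5% gelatin in 0.62% aqueous NaCl. Intravenous vehicle was 30% N-methylpyrrolidinone in aqueous 100 mM TRIS buffer pH 8.5. Reported parameters were Cl, Cmax/dose, Vss, AUC/dose, t1/2 and oral bioavailability F.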

The nature of data set [4]: Volume of distribution at steady state in C57BL/6 mouse at 4 mg/kg, iv. The format is ADME, organism-based. As to conditions: in vivo, read-out: Vdss. On the set-up: dose 4 mg/kg, route intravenous. In short, it runs like this: as §1
Data set [5] is described as follows: AUC in C57BL/6 mouse at 4 mg/kg, iv or 10 mg/kg, po. The format is ADME, organism-based. The following applies: plasma. In short, it runs like this:
as §1

Data set [6] can be described thus: Oral bioavailability in C57BL/6 mouse at 4 mg/kg, iv or 10 mg/kg, po. The class given is ADME, organism-based. The following applies: in vivo. In short, it runs like this:
as §1

A short description of data set [7]: Cmax in Wistar rat at 2 mg/kg, iv or 5 mg/kg, po. The following applies: in vivo. The format is ADME, organism-based. In short, it runs like this:
as §1

Data set [8] is described as follows: Volume of distribution at steady state in Wistar rat at 2 mg/kg, iv or 5 mg/kg, po. The format is ADME, organism-based. The following applies: in vivo, read-out: Vdss. In short, it runs like this:
as §1

Data set [9] can be described thus: AUC in Wistar rat at 2 mg/kg, iv or 5 mg/kg, po. The class given is ADME, organism-based. The following applies: plasma. In short, it runs like this: as §1
Data set [10] can be described thus: Oral bioavailability in Wistar rat at 2 mg/kg, iv or 5 mg/kg, po. The format is ADME, organism-based. The following applies: in vivo. In short, it runs like this: as §1

Molecules are shown by their SMILES. Converted amounts (≈) assume the structure as drawn.

`Cc1cc(C(=O)O)ccc1NC(=O)[C@H](C1CCCCC1)n1c(-c2ccc(Cl)cc2)nc2cc(F)c(F)cc21`: the concentration in solution in data set [1] (solubility) came to 32 µg/mL (≈ 59.5 µM). Further, the logD – broadly, the decadic logarithm of the distribution of all forms, ionised or not, between an organic phase and buffer at a given pH – in [2] was determined as 2.83.

`O=C(O)c1ccc(NC(=O)[C@H](C2CCCCC2)n2c(-c3ccc(Cl)cc3)nc3cc(F)c(F)cc32)c(F)c1`: the solubility (usually the concentration that dissolves in the medium under given conditions) in data set [1] is 115 µg/mL (≈ 212 µM). This compound also had a logD in [2] of 2.66. For the same compound, the results for the Cmax/dose in [3] and in data set [7] were 205 ng/mL and 270 ng/mL, respectively. Moreover, the Vd in data set [4] was found to be 1.24 L/kg; in [8], 0.62 L/kg. Further, the AUC – broadly, the area under the concentration-time curve, a measure of exposure – in data set [5] is 5430 ng·h/mL; in data set [9], 3030 ng·h/mL. Besides, the values for the bioavailability in data set [6] and in data set [10] were 33% and 59%, respectively.

`O=C(O)c1ccc(NC(=O)[C@H](C2CCCCC2)n2c(-c3ccc(Cl)cc3)nc3cc(F)c(F)cc32)cc1`: in [1], the solubility stood at 88 µg/mL (≈ 168 µM). The compound further yielded a logD in data set [2] of 3.06.

Compound `O=C(NC1CCCCC1)[C@H](C1CCCCC1)n1c(-c2ccc(Cl)cc2)nc2cc(F)c(Cl)cc21` showed a solubility in data set [1] of under 1 µg/mL. This compound also returned a logD in data set [2] of over 4.

Regarding `O=C(NC1CCCCC1)[C@H](C1CCCCC1)n1c(-c2ccc(Cl)cc2)nc2cc(F)c(F)cc21`, the solubility in data set [1] was under 1 µg/mL. In addition, the logD in data set [2] is over 4.

`O=C(N[C@H]1CC[C@H](O)CC1)[C@H](C1CCCCC1)n1c(-c2ccc(Cl)cc2)nc2cc(F)c(F)cc21` came in with a solubility in data set [1] of 17 µg/mL (≈ 33.9 µM). The compound further gave a logD in data set [2] of over 4.

Compound `O=C(N[C@H]1CC[C@H](C(=O)O)CC1)[C@H](C1CCCCC1)n1c(-c2ccc(Cl)cc2)nc2cc(F)c(F)cc21` displayed a solubility in data set [1] of 395 µg/mL (≈ 745 µM). In addition, the logD in data set [2] was determined as 2.49.

`O=C(O)c1ccc(NC(=O)[C@H](C2CCCCC2)n2c(-c3ccc(Cl)cc3)nc3cc(F)c(F)cc32)c(Cl)c1` yielded a solubility in [1] of 51 µg/mL (≈ 91.3 µM). The compound further came in with a logD in data set [2] of 2.98.

Turning to `O=C(Nc1ccc(OC2(C(=O)O)CC2)cc1F)[C@H](C1CCCCC1)n1c(-c2ccc(Cl)cc2)nc2cc(F)c(F)cc21`, the solubility in data set [1] was 280 µg/mL (≈ 468 µM). The compound further returned a logD in [2] of 2.32.

In the case of `O=C(Nc1ccc(-c2nnn[nH]2)cc1F)[C@H](C1CCCCC1)n1c(-c2ccc(Cl)cc2)nc2cc(F)c(F)cc21`, the solubility in data set [1] was found to be 490 µg/mL (≈ 866 µM). This compound had a logD in data set [2] of 2.96.

The compound `O=C(O)c1ccc(NC(=O)[C@H](C2CCCCC2)n2c(-c3ccc(Cl)cc3)nc3ccccc32)c(C(F)(F)F)c1` yielded a solubility in [1] of 175 µg/mL (≈ 315 µM). In addition, the logD in [2] turned out to be 2.34.

In data set [1], `COc1ccc(-c2nc3cc(F)c(F)cc3n2[C@H](C(=O)N[C@H]2CC[C@H](C(=O)O)CC2)C2CCCCC2)c(OC)n1` returned a solubility of 465 µg/mL (≈ 835 µM). The compound also had a logD in data set [2] of 1.91.
